Data published in ChEMBL document CHEMBL3046864, “Synthesis and antifungal activity of a series of N-substituted [2-(2,4-dichlorophenyl)-3-(1,2,4-triazol-1-yl)]propylamines” (J Agric Food Chem, 2007).
≈ marks a conversion by molar mass, not a printed value. Calls of active or inactive are those of the source. The calls are words filed in the database; no cut-off is given here.

What was measured:
Oculimacula yallundae = assay: Fungicidal activity against Oculimacula yallundae assessed as inhibition of radial growth; assay type: functional, organism-based
In short: (§1)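 Strains from the IPV collection were maintained on potato dextrose agar. Radial growth on PDA was measured at 100–0.1 mg L-1. % inhibition was taken from the mean difference between treated and control cultures relative to control. % inhibition was plotted on a probit scale against dose to give EC50.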

Puccinia recondita = assay: Antifungal activity against Puccinia recondita infected 125 ug/mL compound […] assessed as inhibition of wheat brown rust disease measured after 10 days post fungal inoculation; assay type: functional
Phytophthora infestans = assay: Antifungal activity against Phytophthora infestans infected 125 ug/mL compound pre-treated six-leaves stage tomato plant seedlings assessed as inhibition of disease measured after 7 days post fungal inoculation; assay type: functional
In short: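 Preventive application before inoculation. Tomato plants were sprayed with a P. infestans zoosporangia suspension (5 × 10^4 mL-1). Plants were held 24 h at 20 ± 1 °C and 100% RH, then moved to a greenhouse at 23 ± 1 °C and 70 ± 10% RH. Diseased leaf area was scored 7 days after inoculation against nontreated plants to give percentage disease inhibition.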

Cercospora beticola = assay: Fungicidal activity against Cercospora beticola assessed as inhibition of radial growth; assay type: functional, organism-based; in short: as §1
Blumeria graminis = assay: Antifungal activity against Blumeria graminis f. sp. tritici infected in 125 ug/mL […] assessed as inhibition of wheat powdery mildew disease measured after 10 days post fungal inoculation; assay type: functional
Pyrenophora teres = assay: Fungicidal activity against Pyrenophora teres assessed as inhibition of radial growth; assay type: functional, organism-based; in short: as §1
Ustilago maydis = assay: Fungicidal activity against Ustilago maydis ATCC 14826 assessed as inhibition of fungal cell count; assay type: functional, organism-based; settings: Mycosarcoma maydis
In short: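 U. maydis ATCC 14826 broth cultures were grown in Coursen and Sisler broth with compound. Growth was estimated by sporidial cell count at the end of treatment and expressed as % inhibition versus the untreated control.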

Botrytis cinerea = assay: Fungicidal activity against Botryotinia fuckeliana assessed as inhibition of radial growth; assay type: functional, organism-based; in short: as §1
Fusarium graminearum = assay: Fungicidal activity against Fusarium graminearum assessed as inhibition of radial growth; assay type: functional, organism-based
In short: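 The Fusarium isolate came from the IPV collection and was kept on PDA. Radial growth was measured on PDA plates at 100–0.1 mg L-1. Percentage inhibition was taken from the mean difference between treated and control cultures. EC50 came from a probit plot of percentage inhibition against dose.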

[1] = target: T1, Squalene monooxygenase (Mycosarcoma maydis) (UniProt A0A0D1C8X8); assay: Inhibition of squalene epoxidase in Ustilago maydis ATCC 14826 assessed as effect on squalene level at 0.01 to 100 mg/L measured after 18 hr post compound treatment
T1 sequence (whole entry): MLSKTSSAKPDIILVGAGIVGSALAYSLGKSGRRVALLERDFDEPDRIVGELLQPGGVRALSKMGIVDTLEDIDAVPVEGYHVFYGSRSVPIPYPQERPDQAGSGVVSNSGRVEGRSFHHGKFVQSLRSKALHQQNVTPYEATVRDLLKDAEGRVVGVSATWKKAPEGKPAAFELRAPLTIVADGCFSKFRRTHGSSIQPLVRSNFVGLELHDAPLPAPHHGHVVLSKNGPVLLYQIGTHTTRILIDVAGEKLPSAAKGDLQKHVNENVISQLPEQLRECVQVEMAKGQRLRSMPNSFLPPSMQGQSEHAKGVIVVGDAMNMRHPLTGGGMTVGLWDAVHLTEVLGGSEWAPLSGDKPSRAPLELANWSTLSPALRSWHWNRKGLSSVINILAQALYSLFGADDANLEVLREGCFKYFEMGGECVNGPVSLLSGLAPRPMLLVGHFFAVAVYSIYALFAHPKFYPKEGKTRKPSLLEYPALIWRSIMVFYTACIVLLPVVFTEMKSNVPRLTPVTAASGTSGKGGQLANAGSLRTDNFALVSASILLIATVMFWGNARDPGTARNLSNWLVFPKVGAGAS
In short: (§2)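 U. maydis was grown in Coursen and Sisler broth with compound at 0.01–100 mg L-1 for 18 h. Sporidia were harvested by centrifugation, spiked with dihydrocholesterol as a known-amount standard, and saponified in 20% KOH in 60% ethanol for 1 h at 90 °C. The unsaponifiable fraction, including squalene and 14-methyl sterols, was analysed by capillary GC-FID and GC-MS.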

[2] = target: T2, Lanosterol 14-alpha demethylase (Mycosarcoma maydis) (UniProt P49602); assay: Inhibition of 14alpha-demethylase in Ustilago maydis ATCC 14826 assessed as increase in 14-methyl sterols levels at 0.01 to 100 mg/L measured after 18 hr post compound treatment; in short: as §2
T2 sequence (whole entry): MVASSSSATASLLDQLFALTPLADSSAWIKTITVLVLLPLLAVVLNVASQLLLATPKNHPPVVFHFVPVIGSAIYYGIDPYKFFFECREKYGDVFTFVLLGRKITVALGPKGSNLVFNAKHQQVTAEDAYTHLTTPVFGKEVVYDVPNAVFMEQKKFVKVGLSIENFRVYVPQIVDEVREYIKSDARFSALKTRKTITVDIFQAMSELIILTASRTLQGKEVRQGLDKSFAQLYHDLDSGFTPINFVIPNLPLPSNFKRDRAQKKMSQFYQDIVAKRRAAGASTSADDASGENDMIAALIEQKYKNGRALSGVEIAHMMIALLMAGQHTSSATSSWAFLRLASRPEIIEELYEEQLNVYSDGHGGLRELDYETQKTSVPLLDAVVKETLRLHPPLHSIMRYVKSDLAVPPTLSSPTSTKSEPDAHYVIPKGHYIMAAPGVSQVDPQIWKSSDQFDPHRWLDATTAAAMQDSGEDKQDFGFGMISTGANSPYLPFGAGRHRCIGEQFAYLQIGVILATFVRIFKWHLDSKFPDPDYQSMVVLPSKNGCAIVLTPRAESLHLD

| Compound | EC50 (Oculimacula yallundae) [µg/mL] | inhibition (INH) (Puccinia recondita) [%] | inhibition (INH) (Phytophthora infestans) [%] | EC50 (Cercospora beticola) [µg/mL] | inhibition (INH) (Blumeria graminis) [%] | EC50 (Pyrenophora teres) [µg/mL] | EC50 (Ustilago maydis) [µg/mL] | EC50 (Botrytis cinerea) [µg/mL] | EC50 (Fusarium graminearum) [µg/mL] | inhibition [1] | inhibition [2] |
| --- | --- | --- | --- | --- | --- | --- | --- | --- | --- | --- | --- |
| Clc1ccc(C(CNC/C=C/c2ccccc2)Cn2cncn2)c(Cl)c1 (centres undefined) | 7.5 (≈ 19.4 µM) | 20 | 0 | 2.4 (≈ 6.2 µM) | 25 | 12 (≈ 31 µM) | 1.4 (≈ 3.61 µM) | 42 (≈ 108 µM) | 26 (≈ 67.1 µM) | – | – |
| Clc1ccc(C(CNCc2ccccc2)Cn2cncn2)c(Cl)c1 (centres undefined) | 23.4 (≈ 64.8 µM) | – | – | 2.7 (≈ 7.47 µM) | – | 30.3 (≈ 83.9 µM) | 11.3 (≈ 31.3 µM) | > 100 | > 100 | – | – |
| Clc1ccc(C(CN(Cc2ccccc2)Cc2ccccc2)Cn2cncn2)c(Cl)c1 (centres undefined) | 17 (≈ 37.7 µM) | – | – | 4 (≈ 8.86 µM) | – | 1.9 (≈ 4.21 µM) | 0.09 (≈ 0.199 µM) | 6 (≈ 13.3 µM) | > 100 | – | – |
| C=CCNCC(Cn1cncn1)c1ccc(Cl)cc1Cl (centres undefined) | 91.3 (≈ 293 µM) | – | – | 31.7 (≈ 102 µM) | – | > 100 | 19.9 (≈ 63.9 µM) | > 100 | > 100 | – | – |
| Clc1ccc(C(CN(C/C=C/c2ccccc2)C/C=C/c2ccccc2)Cn2cncn2)c(Cl)c1 (centres undefined) | > 100 | – | – | 12.5 (≈ 24.8 µM) | – | 6 (≈ 11.9 µM) | 0.65 (≈ 1.29 µM) | > 100 | > 100 | – | – |
| NCC(Cn1cncn1)c1ccc(Cl)cc1Cl (centres undefined) | > 100 | – | – | > 100 | – | > 100 | 70.3 (≈ 259 µM) | > 100 | > 100 | – | – |
| Clc1ccc(C(CN(C2CC2)C2CC2)Cn2cncn2)c(Cl)c1 (centres undefined) | 1.2 (≈ 3.42 µM) | 10 | 0 | 0.4 (≈ 1.14 µM) | 60 | 5.5 (≈ 15.7 µM) | 0.02 (≈ 0.0569 µM) | 7.5 (≈ 21.4 µM) | 55 (≈ 157 µM) | – | – |
| C#CCN(CC#C)CC(Cn1cncn1)c1ccc(Cl)cc1Cl (centres undefined) | 2.8 (≈ 8.06 µM) | 15 | 0 | 1.1 (≈ 3.17 µM) | 35 | 2.1 (≈ 6.05 µM) | 0.14 (≈ 0.403 µM) | 4.9 (≈ 14.1 µM) | 9 (≈ 25.9 µM) | – | – |
| C/C=C/C(=O)NCC(Cn1cncn1)c1ccc(Cl)cc1Cl (centres undefined) | > 100 | – | – | 60.5 (≈ 178 µM) | – | > 100 | 20.7 (≈ 61 µM) | > 100 | > 100 | – | – |
| CC(=O)NCC(Cn1cncn1)c1ccc(Cl)cc1Cl (centres undefined) | > 100 | – | – | > 100 | – | > 100 | 60 (≈ 192 µM) | > 100 | > 100 | – | – |
| FC(F)C(F)(F)OCC(Cn1cncn1)c1ccc(Cl)cc1Cl (centres undefined) [TETRACONAZOLE] | – | 100 | 0 | – | 100 | – | – | 0.04 (≈ 0.107 µM) | – | – | – |
| C=CCN(CC=C)CC(Cn1cncn1)c1ccc(Cl)cc1Cl (centres undefined) | 3.6 (≈ 10.2 µM) | 25 | 0 | 2.6 (≈ 7.4 µM) | 30 | 6.5 (≈ 18.5 µM) | 0.22 (≈ 0.626 µM) | 10 (≈ 28.5 µM) | > 100 | inactive | Active |
| CC(C)(C)c1ccc(CN(Cc2ccc(C(C)(C)C)cc2)CC(Cn2cncn2)c2ccc(Cl)cc2Cl)cc1 (centres undefined) | > 100 | – | – | 7 (≈ 12.4 µM) | – | > 100 | 9 (≈ 16 µM) | > 100 | > 100 | – | – |
| C=CCN(CC(Cn1cncn1)c1ccc(Cl)cc1Cl)C1CC1 (centres undefined) | 0.8 (≈ 2.28 µM) | – | – | 0.2 (≈ 0.569 µM) | – | 3.2 (≈ 9.11 µM) | 0.01 (≈ 0.0285 µM) | 4.4 (≈ 12.5 µM) | 55 (≈ 157 µM) | – | – |
| C#CCNCC(Cn1cncn1)c1ccc(Cl)cc1Cl (centres undefined) | 11 (≈ 35.6 µM) | – | – | 4 (≈ 12.9 µM) | – | 38 (≈ 123 µM) | 1.3 (≈ 4.2 µM) | 38 (≈ 123 µM) | > 100 | – | – |
| CN(C)CC(Cn1cncn1)c1ccc(Cl)cc1Cl (centres undefined) | 6.5 (≈ 21.7 µM) | – | – | 8 (≈ 26.7 µM) | – | 42 (≈ 140 µM) | 2.5 (≈ 8.36 µM) | 75 (≈ 251 µM) | > 100 | – | – |
| O=C(NCC(Cn1cncn1)c1ccc(Cl)cc1Cl)c1ccccc1 (centres undefined) | 80.3 (≈ 214 µM) | – | – | 2.5 (≈ 6.66 µM) | – | 11.5 (≈ 30.6 µM) | 1.9 (≈ 5.06 µM) | 100 (≈ 266 µM) | > 100 | – | – |
